Source: ChEMBL document CHEMBL1153510, “Fascaplysin-inspired diindolyls as selective inhibitors of CDK4/cyclin D1” (Bioorg Med Chem, 2009)

Columns and labels:
[1] = target: Cyclin-dependent kinase 2 (Homo sapiens, UniProt P24941); test: Inhibition of human CDK2/ Cyclin A catalytic subunit expressed in Sf9 insect cells assessed as histone H1 phosphorylation-associated depletion in ATP level by luminescence assay
Method in brief: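 Human GST-cyclin A co-expressed with CDK2 in Sf-9 cells, captured on glutathione-agarose, eluted with reduced glutathione, then dialysed. Reaction volume 50 µL in kinase buffer (40 mM Tris pH 7.5, 20 mM MgCl2, 0.1 mg/ml BSA) with 3 µg histone H1 and 6 µM ATP. Also contains 10 mM β-glycerophosphate, 0.1 mM NaF, 0.1 mM orthovanadate and 1 mM DTT. Started with 200 ng enzyme, run 30 min at 30 °C. Remaining ATP read by Kinase-Glo luminescence; IC50 derived from ATP depletion. Compounds from 10 mM DMSO stocks, serially diluted in kinase buffer.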

[2] = target: Cyclin-dependent kinase 4/cyclin D1 (Homo sapiens, UniProt P11802); test: (§1) Inhibition of human CDK4/ Cyclin D1 catalytic subunit expressed in Sf9 insect cells assessed as GST-RB152 fusion protein phosphorylation-associated depletion in ATP level by luminescence assay
Cyclin-dependent kinase 4/cyclin D1 (Homo sapiens, UniProt P11802), sequence (P11802 whole entry, the tested form may be a part): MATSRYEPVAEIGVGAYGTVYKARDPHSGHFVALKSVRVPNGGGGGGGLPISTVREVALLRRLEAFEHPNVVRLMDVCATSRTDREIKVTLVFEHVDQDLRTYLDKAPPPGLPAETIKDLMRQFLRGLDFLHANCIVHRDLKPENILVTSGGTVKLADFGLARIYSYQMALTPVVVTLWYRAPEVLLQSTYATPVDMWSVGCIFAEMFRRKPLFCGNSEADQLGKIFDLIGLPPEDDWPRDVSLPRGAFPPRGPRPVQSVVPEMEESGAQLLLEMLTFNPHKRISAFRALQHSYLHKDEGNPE
Cyclin-dependent kinase 4/cyclin D1 (Homo sapiens, UniProt P11802), sequence (P24385 whole entry, further chain, the tested form may be a part): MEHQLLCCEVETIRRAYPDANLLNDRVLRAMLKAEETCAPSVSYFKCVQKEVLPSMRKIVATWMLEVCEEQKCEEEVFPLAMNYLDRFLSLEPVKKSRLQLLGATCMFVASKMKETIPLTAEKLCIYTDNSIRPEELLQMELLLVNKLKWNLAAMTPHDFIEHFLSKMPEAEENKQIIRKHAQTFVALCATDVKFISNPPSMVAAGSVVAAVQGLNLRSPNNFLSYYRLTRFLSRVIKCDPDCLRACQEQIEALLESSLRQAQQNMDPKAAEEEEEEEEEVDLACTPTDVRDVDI
Method in brief: (§2)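 Human GST-cyclin D1 co-expressed with CDK4 in Sf-9 cells, purified on glutathione-agarose, eluted and dialysed. Substrate GST-RB152, expressed in E. coli BL21(DE3)pLysS with 4 mM IPTG induction for 4 h at 37 °C. Reaction: 2 µg GST-RB152 and 6 µM ATP in 50 µL Tris pH 7.5/MgCl2/BSA buffer with phosphatase inhibitors and DTT. Started with 200 ng enzyme, 30 min at 30 °C. Read-out Kinase-Glo luminescence of ATP depletion, giving IC50.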

[3] = target: Cyclin-dependent kinase 4/cyclin D1 (Homo sapiens, UniProt P11802+P24385); test: as §1; details: sf9; method in brief: as §2
Cyclin-dependent kinase 4/cyclin D1 (Homo sapiens, UniProt P11802+P24385), sequence (P11802 whole entry): as the sequence (P11802 whole entry, the tested form may be a part) above
Cyclin-dependent kinase 4/cyclin D1 (Homo sapiens, UniProt P11802+P24385), sequence (P24385 whole entry): as the sequence (P24385 whole entry, further chain, the tested form may be a part) above

IC50 ([1]; read-out: IC50)	IC50 [2]	IC50 ([1]; sf9)	IC50 [3]	SMILES
790 µM	136 µM			O=C(C(=O)N1CCc2cc(F)ccc21)c1c[nH]c2ccccc12
862 µM	38 µM			Clc1ccc2c(ccn2CCc2c[nH]c3ccc(Cl)cc23)c1
		ND(Insoluble)	ND(Insoluble)	c1ccc2c(c1)CCN2CCCN1CCc2ccccc21
		ND(Insoluble)	ND(Insoluble)	c1ccc2c(c1)CCN2CCCCCCN1CCc2ccccc21
940 µM	37 µM			c1ccc2c(c1)ccn2CCn1ccc2ccccc21
1210 µM	106 µM			c1ccc2c(c1)ccn2CCCCCCn1ccc2ccccc21
1160 µM	116 µM			O=C(C(=O)N1CCc2ccccc21)c1c[nH]c2ccc(F)cc12
985 µM	96 µM			O=C(C(=O)N1CCc2ccccc21)c1c[nH]c2ccc(Cl)cc12
915 µM	43.5 µM			O=C(C(=O)N1CCc2cc(Cl)ccc21)c1c[nH]c2ccc(Cl)cc12
> 500 µM	> 500 µM			c1ccc2c(c1)ccn2CCc1c[nH]c2ccccc12
500 µM	130 µM			Cc1ccc2c(ccn2CCc2c[nH]c3ccccc23)c1
760 µM	122 µM			O=C(C(=O)N1CCc2ccccc21)c1c[nH]c2ccccc12
430 µM	140 µM			Clc1ccc2c(ccn2CCc2c[nH]c3ccccc23)c1
1230 µM	66 µM			c1ccc2c(c1)CCN2CCN1CCc2ccccc21
200 µM	50 µM			Fc1ccc2[nH]cc(CCn3ccc4ccccc43)c2c1
1070 µM	38 µM			c1ccc2c(c1)ccn2CCCn1ccc2ccccc21
> 500 µM	95 µM			Fc1ccc2c(ccn2CCc2c[nH]c3ccccc23)c1
1030 µM	69.5 µM			O=C(C(=O)N1CCc2cc(Cl)ccc21)c1c[nH]c2ccccc12
1030 µM	45 µM			c1ccc2c(c1)ccn2CCCCn1ccc2ccccc21
816 µM	48 µM			O=C(C(=O)N1CCc2cc(F)ccc21)c1c[nH]c2ccc(F)cc12
710 µM	38 µM			Cc1ccc2c(c1)CCN2C(=O)C(=O)c1c[nH]c2ccc(C)cc12
960 µM	44 µM			Cc1ccc2c(ccn2CCc2c[nH]c3ccc(C)cc23)c1
950 µM	52 µM			c1ccc2c(c1)ccn2CCCCCn1ccc2ccccc21
910 µM	54 µM			Cc1ccc2c(c1)CCN2C(=O)C(=O)c1c[nH]c2ccccc12
951 µM	41.5 µM			Cc1ccc2[nH]cc(C(=O)C(=O)N3CCc4ccccc43)c2c1
> 500 µM	> 500 µM			Clc1ccc2[nH]cc(CCn3ccc4ccccc43)c2c1
		ND(Insoluble)	ND(Insoluble)	c1ccc2c(c1)CCN2CCCCN1CCc2ccccc21
895 µM	73 µM			Fc1ccc2c(ccn2CCc2c[nH]c3ccc(F)cc23)c1
		ND(Insoluble)	ND(Insoluble)	c1ccc2c(c1)CCN2CCCCCN1CCc2ccccc21
400 µM	150 µM			Cc1ccc2[nH]cc(CCn3ccc4ccccc43)c2c1
